Compound activity from PubChem.
An excerpt weighted towards active compounds, which were near 0.74% of everything screened.
DDE Tn6 FP inh: disrupts Tn6 cyclic peptide binding to fibrin D-Dimer-E complex; P02675; Fibrin DD(E) TRITC-Tn6 fluorescence polarization displacement; inhibition, % at 8.3 µM; 0.21% of 370,000 active; AID 720509;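 active = inhibition above a per-campaign cutoff: mean of compounds within control limits plus 3 SD, cut at about 15% in these data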;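 also: 0% = median of all compound wells on the plate and 100% = blocking peptide control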
ARFGAP1 inhibitor: inhibitors of rat ARFGAP1; 0.26% of 360,000 active; inhibition, % at 16.5 µM; Arfgap1-stimulated ARF1 GTP hydrolysis, GDP FP detection; AID 651572;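 active = inhibition above a per-plate limit, mean inhibition of low control wells plus 3 SD, cut at about 25% in these data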;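 also: 0% = DMSO wells with enzyme and 100% = wells lacking Arfgap1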
Target sequence (Q62848 1-136 limits assumed): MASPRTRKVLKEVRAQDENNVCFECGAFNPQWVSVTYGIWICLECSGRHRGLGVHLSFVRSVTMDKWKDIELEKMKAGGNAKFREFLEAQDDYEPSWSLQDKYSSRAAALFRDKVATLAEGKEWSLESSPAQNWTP
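Material: truncated rat Arfgap1 GAP domain; Incubation: compound-enzyme preincubation 20 min, reaction 120 min, detection 60 min, 25 °C; Read-out: percent inhibition of Arfgap1-stimulated GTP hydrolysis; Technique: FP, GDP Alexa 633 tracer displaced from anti-GDP antibody, 620/688 nm; Controls: No-Arfgap1 wells (100%) versus DMSO full-reaction wells (0%); Replication: single well per compound.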
Tn7 DDE FP: inhibitors of Tn7 peptide binding to human fibrin DD(E). P02675. 0.13% of 370,000 active. FP displacement of FITC-Tn7 peptide from fibrin DD(E); 0% = median of compound wells per plate. inhibition, % at 8.3 µM;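 active = inhibition above the mean of compounds falling within the control limits plus 3 SD of them, cut at about 14% in these data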;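 also: 0% = plate median of compound wells and 100% = 10 µM Aha-Tn7 peptide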
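Test system: human clot-derived fibrin DD(E) complex / Quantity: 2 µM final DD(E) protein / Incubation: 10 min plus 3 h, room temperature / Measured by: fluorescence polarization / Benchmarks: high control of 10 µM Aha-Tn7 peptide / Replicates: singlicate testing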
ASAP1 GAP inh: blocks human ASAP1-stimulated Arf1 GTP hydrolysis. GDP FP detection. inhibition, % at 16.5 µM. 0.19% of 360,000 active; in the data active = inhibition above about 25%;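 also: 0% = vehicle with enzyme and substrate and 100% = no enzyme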
Target sequence (Q9ULH1 325-724 limits assumed): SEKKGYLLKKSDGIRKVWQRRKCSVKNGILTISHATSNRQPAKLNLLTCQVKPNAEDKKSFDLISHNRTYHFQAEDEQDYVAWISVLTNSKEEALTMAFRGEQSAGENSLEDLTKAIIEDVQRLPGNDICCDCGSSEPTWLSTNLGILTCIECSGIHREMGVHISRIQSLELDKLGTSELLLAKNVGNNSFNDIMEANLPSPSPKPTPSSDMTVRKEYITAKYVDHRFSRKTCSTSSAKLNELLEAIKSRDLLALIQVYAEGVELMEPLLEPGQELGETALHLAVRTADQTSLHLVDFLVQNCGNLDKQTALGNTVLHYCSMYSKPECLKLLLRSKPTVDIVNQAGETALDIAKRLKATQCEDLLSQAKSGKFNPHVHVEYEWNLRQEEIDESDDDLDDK
ARFGAP1 confirm: rat ARFGAP1 inhibition, confirmed; shares compounds with ARFGAP1 inhibitor; ARFGAP1-stimulated ARF1 GTP hydrolysis, GDP tracer FP; inhibition, % at 16.5 µM; 30% of 890 active;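 active = average inhibition over triplicates above the hit cutoff set in the earlier primary screen, cut at about 25% in these data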;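 also: 0% = Arfgap1 plus ARF1-GTP with DMSO and 100% = wells lacking Arfgap1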
Numbers without * were called inactive.

Results for O=C1NC(c2ccccc2)(c2ccccc2)C(=O)N1CNc1ccccn1 ?
DDE Tn6 FP inh: -7; ARFGAP1 inhibitor: 6; Tn7 DDE FP: -3; ASAP1 GAP inh: 11

How did CCCC(=O)N1CCCC1(C)C(=O)Nc1ccc(-n2cccc2)cc1 (centres undefined) do in these assays?
DDE Tn6 FP inh: 7; ARFGAP1 inhibitor: 25*; Tn7 DDE FP: -7; ASAP1 GAP inh: -3; ARFGAP1 confirm: -7

Results for C/C(N)=C(/C#N)C(=O)CSc1nncn1-c1ccccc1 ?
DDE Tn6 FP inh: 10; ARFGAP1 inhibitor: 28*; Tn7 DDE FP: 3; ASAP1 GAP inh: 0; ARFGAP1 confirm: 0

How did Cc1ccc(CSc2ncnc3ccccc23)cc1 do in these assays?
DDE Tn6 FP inh: 2; ARFGAP1 inhibitor: 25*; Tn7 DDE FP: 4; ASAP1 GAP inh: 1; ARFGAP1 confirm: -2

How did COCc1cc(N2CCNC[C@H]2C)ccc1N1CCN(Cc2ccccc2)[C@H](C)C1 do in these assays?
DDE Tn6 FP inh: 5; ARFGAP1 inhibitor: 0; Tn7 DDE FP: 0; ASAP1 GAP inh: 1

What do the screens show for `O=C(CN(CCc1ccccc1)C(=O)c1csnn1)NCc1ccc(F)cc1`?
DDE Tn6 FP inh: -8; ARFGAP1 inhibitor: 27*; Tn7 DDE FP: 4; ASAP1 GAP inh: -8; ARFGAP1 confirm: 2

How did COc1nnc(-c2ccc(N3CCOCC3)c(NC(C)=O)c2)c2ccccc12 do in these assays?
DDE Tn6 FP inh: 4; ARFGAP1 inhibitor: -10; Tn7 DDE FP: 1; ASAP1 GAP inh: 4

Results for O=C(Cn1c(=O)oc2ccccc21)Nc1ccc(Cl)cc1Cl ?
DDE Tn6 FP inh: -3; ARFGAP1 inhibitor: 25*; Tn7 DDE FP: -2; ASAP1 GAP inh: -8; ARFGAP1 confirm: -2

What do the screens show for `CC(C)C[C@H]1CN([C@@H](Cc2ccccc2)CN2CCC[C@H]2CN2C(=O)C(=O)NC[C@@H]2Cc2ccccc2)C(=O)C(=O)N1CC1CCCCCC1`?
DDE Tn6 FP inh: -4; ARFGAP1 inhibitor: 11; Tn7 DDE FP: -3; ASAP1 GAP inh: 15

How did COc1ccc(CN2CCC(CNC(=O)NC3CCCC3)CC2)cc1 do in these assays?
DDE Tn6 FP inh: -2; Tn7 DDE FP: -4

Results for Cc1ncsc1C(=O)N1N=C2/C(=C/c3ccccc3)CCCC2C1c1ccccc1 (centres undefined) ?
DDE Tn6 FP inh: -1; ARFGAP1 inhibitor: 30*; Tn7 DDE FP: -2; ASAP1 GAP inh: -6; ARFGAP1 confirm: -2

Results for Cc1ccc(/C=N/NC(=O)c2cc(-c3ccccc3)nc3ccccc23)o1 ?
DDE Tn6 FP inh: -10; ARFGAP1 inhibitor: -4; Tn7 DDE FP: 7; ASAP1 GAP inh: -8

Results for COc1ccc(NC(=O)CN(C)C(=O)c2cn(-c3ccccc3)nc2-c2ccc(OC)cc2)cc1 ?
DDE Tn6 FP inh: -2; ARFGAP1 inhibitor: 5; Tn7 DDE FP: -1; ASAP1 GAP inh: -8

How did CN(C)/C=N/c1nc(Sc2ccc(C(F)(F)F)cc2[N+](=O)[O-])n[nH]1 do in these assays?
DDE Tn6 FP inh: -3; ARFGAP1 inhibitor: -13; Tn7 DDE FP: 5; ASAP1 GAP inh: -10

Results for COc1ccc(-c2[nH]ncc2/C=N/NC(=O)c2cccc([N+](=O)[O-])c2)cc1OC ?
DDE Tn6 FP inh: -6; ARFGAP1 inhibitor: 26*; Tn7 DDE FP: -2; ASAP1 GAP inh: 22; ARFGAP1 confirm: 52*

What do the screens show for `COCC1CN(CCc2ccc(F)cc2)S(=O)(=O)c2c(F)cccc2O1` (centres undefined)?
DDE Tn6 FP inh: 0; ARFGAP1 inhibitor: 7; Tn7 DDE FP: 7; ASAP1 GAP inh: -2

Results for Cc1cc(=O)n(-c2ccc(C(=O)O)cc2)[nH]1 ?
DDE Tn6 FP inh: -2; ARFGAP1 inhibitor: 28*; Tn7 DDE FP: 3; ASAP1 GAP inh: 5; ARFGAP1 confirm: -1

How did CC1CC(C)CN(C(=O)COC(=O)c2cc3ccccc3cc2O)C1 (centres undefined) do in these assays?
DDE Tn6 FP inh: 3; ARFGAP1 inhibitor: 37*; Tn7 DDE FP: -2; ASAP1 GAP inh: 12; ARFGAP1 confirm: 32*

How did COc1ccc(N2CCN(C(=O)CCNC(=O)c3ccc(C(C)(C)C)cc3)CC2)cc1 do in these assays?
DDE Tn6 FP inh: -3; ARFGAP1 inhibitor: 4; Tn7 DDE FP: 0; ASAP1 GAP inh: 6

Results for COC(=O)[C@]12C[C@H](CC(=O)N3CCSCC3)C(=O)N(Cc3ccc(Cl)cc3Cl)C1=C[C@H](C1CCCC1)O[C@@H]2C ?
DDE Tn6 FP inh: 9; Tn7 DDE FP: -2

What do the screens show for `COc1ccc(N2CCN(C(=O)c3ccc(C(C)(C)C)cc3)CC2)cc1`?
DDE Tn6 FP inh: 1; ARFGAP1 inhibitor: 28*; Tn7 DDE FP: -2; ASAP1 GAP inh: 4; ARFGAP1 confirm: -4

What do the screens show for `COC(=O)c1c(C)[nH]c(C)c1-c1ccccc1`?
DDE Tn6 FP inh: -7; ARFGAP1 inhibitor: 25*; Tn7 DDE FP: -4; ASAP1 GAP inh: 10; ARFGAP1 confirm: 7

What do the screens show for `COc1cccc(CNC(=O)[C@H]2CCCN2C(=O)[C@H]2CCCN2C(=O)c2ccc(OC(F)(F)F)cc2)c1`?
DDE Tn6 FP inh: -1; ARFGAP1 inhibitor: -1; Tn7 DDE FP: 0; ASAP1 GAP inh: 2

What do the screens show for `NS(=O)(=O)c1ccc(NC(=S)NCCc2ccccc2)cc1`?
DDE Tn6 FP inh: -1; ARFGAP1 inhibitor: 13; Tn7 DDE FP: -4; ASAP1 GAP inh: 13

How did O=C(NC(NC(=S)Nc1ccccc1Cl)C(Cl)(Cl)Cl)c1cccc(Cl)c1 (centres undefined) do in these assays?
DDE Tn6 FP inh: -4; ARFGAP1 inhibitor: -1; Tn7 DDE FP: -4; ASAP1 GAP inh: 6

What do the screens show for `Cc1ccc(N2C(=O)CC(Sc3nc(C)cc(C)n3)C2=O)cc1` (centres undefined)?
DDE Tn6 FP inh: 1; ARFGAP1 inhibitor: 25*; Tn7 DDE FP: 3; ASAP1 GAP inh: -13; ARFGAP1 confirm: 1

Results for COC(=O)c1ccc(C(=O)OC)c(NC(=O)CSc2n[nH]c(N)n2)c1 ?
DDE Tn6 FP inh: -3; ARFGAP1 inhibitor: -7; Tn7 DDE FP: 5; ASAP1 GAP inh: 5

How did OC[C@@H]1CN(Cc2ccccc2)C[C@H](n2cnc3c(NCc4ccc(F)cc4)ncnc32)O1 do in these assays?
DDE Tn6 FP inh: 5; ARFGAP1 inhibitor: -5; Tn7 DDE FP: 0; ASAP1 GAP inh: 8

What do the screens show for `CC(C)CN1C(=O)C[C@]2(C(=O)N(C)c3ccc(NC(=O)c4cc(F)ccc4F)cc32)C1c1ccccc1` (some centres undefined)?
DDE Tn6 FP inh: 1; Tn7 DDE FP: -3

What do the screens show for `COc1ccc(C=NNC(=O)NN=Cc2ccc(OC)c(OC)c2)cc1OC`?
DDE Tn6 FP inh: -5; ARFGAP1 inhibitor: 38*; Tn7 DDE FP: -2; ASAP1 GAP inh: 6; ARFGAP1 confirm: 55*

Results for CCC(=O)N1CCC(C(=O)NC2CCCc3ccccc32)CC1 (centres undefined) ?
DDE Tn6 FP inh: 2; Tn7 DDE FP: 8
